Data: ChEMBL document CHEMBL1135533, “Synthesis and in vitro studies of novel pyrimidinyl peptidomimetics as potential antimalarial therapeutic agents” (J Med Chem, 2002)
Converted amounts (≈) assume the structure as drawn.

How the values were obtained:
[1] = tested on: Neuronal cell line; experiment: In vitro inhibition of cell growth in human neuronal cell line.; format: functional, cell-based
[2] = tested on: Colon cell line; experiment: In vitro inhibition of cell growth in human colon cell line.; format: functional, cell-based
Method in brief: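 SW620 colon cells grown and tested in RPMI-1640 with 10% FBS. Serially diluted compound was placed in wells, cells were seeded straight onto it, and solvent blanks were included. After 72 h, cells were fixed with cold TCA (10% final) for 1 h at 4 °C, stained 30 min with 0.4% SRB in 1% acetic acid, and bound dye was solubilized in 10 mM Tris base, pH 10.5.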

[3] = tested on: Plasmodium falciparum; experiment: Inhibitory activity against chloroquine-resistant Plasmodium falciparum W-2 Indochina III; format: functional, organism-based
Method in brief: (§1)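 Drug stocks in DMSO, diluted 400-fold into RPMI 1640 with 25 mM Hepes, 32 mM NaHCO3 and 10% Albumax I, then 2-fold serial dilutions (over 11 concentrations). Parasites exposed 48 h at 37 °C under 5% O2/5% CO2/90% N2, then [3H]hypoxanthine added for a further 18 h. Uptake counted by scintillation; IC50 from nonlinear regression logistic dose-response fit.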

[4] = tested on: Plasmodium falciparum; experiment: Inhibitory activity against chloroquine-sensitive Plasmodium falciparum D6 (CDC/Sierra Leone I); format: functional, organism-based; method in brief: as §1

SMILES | IC50 [1] [µg/mL] | IC50 [2] [µg/mL] | IC50 [3] [µg/mL] | IC50 [4] [µg/mL]
COC(=O)/C(=C/Cn1c(-c2ccccc2)ncc(NC(=O)N2CCN(C(C)=O)CC2)c1=O)COC(C)=O | 13.8 (≈ 27 µM) | > 50 | 0.018 (≈ 0.0352 µM) | 0.017 (≈ 0.0332 µM)
COC(=O)/C(=C/[C@H](C)NC(=O)Cn1c(-c2ccccc2)ncc(NC(=O)OCc2ccccc2)c1=O)COC(C)=O | 1.1 (≈ 1.96 µM) | 1.6 (≈ 2.84 µM) | 0.01 (≈ 0.0178 µM) | 0.009 (≈ 0.016 µM)
COC(=O)/C(=C/Cn1c(-c2ccccc2)ncc(NC(=O)OCc2ccccc2)c1=O)COC(C)=O | 0.92 (≈ 1.87 µM) | > 50 | 0.017 (≈ 0.0346 µM) | 0.017 (≈ 0.0346 µM)
COC(=O)/C(=C/Cn1c(-c2ccccc2)ncc(NC(=O)OCc2ccccc2)c1=O)COC(=O)c1ccccc1 | 2.6 (≈ 4.7 µM) | 13.5 (≈ 24.4 µM) | 0.028 (≈ 0.0506 µM) | 0.027 (≈ 0.0488 µM)
COC(=O)/C(=C/Cn1c(-c2ccccc2)ncc(NC(=O)OCc2ccccc2)c1=O)CO | 0.95 (≈ 2.11 µM) | > 50 | 0.017 (≈ 0.0378 µM) | 0.016 (≈ 0.0356 µM)
COC(=O)/C(=C/Cn1c(-c2ccccc2)ncc(NC(=O)OCc2ccccc2)c1=O)COC(=O)c1ccc([N+](=O)[O-])cc1 | 1.75 (≈ 2.92 µM) | 7.6 (≈ 12.7 µM) | 0.024 (≈ 0.0401 µM) | 0.024 (≈ 0.0401 µM)
